Measurements reported in ChEMBL document CHEMBL4364238, “Discovery of BNC375, a Potent, Selective, and Orally Available Type I Positive Allosteric Modulator of α7 nAChRs” (ACS Med Chem Lett, 2019).
In brackets after ≈: the same amount, converted by molar mass. Blank lines part the entries; values can stand above or below the molecule they belong to. Activity calls are given as the source filed them. The calls are words filed in the database; no cut-off is given here.

Key:
[1] = molecular target: Neuronal acetylcholine receptor subunit alpha-7 (Rattus norvegicus) (UniProt Q05941); experiment: Positive allosteric modulator activity at rat alpha7 nAChR expressed in GH4C1 cells assessed as potentiation of acetylcholine response at 3 uM at -70 mV holding potential preincubated for 30 secs followed by co-application with acetylcholine by automated patch clamp assay; assay type: cell-based
Summary of the method: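 Automated planar patch clamp on stable GH4C1 (rat) cell lines expressing rat α7 nAChR; test compound at 3 μM with an EC₂₀ acetylcholine challenge; percent change in peak current versus acetylcholine alone taken as P₃.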

[2] = molecular target: Neuronal acetylcholine receptor subunit alpha-7 (Rattus norvegicus) (UniProt Q05941); experiment: (§1) Positive allosteric modulatory activity at rat alpha7 nAChR expressed in GH4C1 cells assessed as AUC of potentiation of peak current at -70 mV holding potential preincubated for 30 secs followed by co-application with acetylcholine by manual patch clamp assay relative to peak current potentiation; assay type: cell-based
Summary of the method: (§2)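 Conventional manual patch-clamp with a fast-application system on stable GH4C1 cells expressing rat α7 nAChR; currents evoked by acetylcholine with and without test compound; peak-current change relative to acetylcholine alone gives potentiation (P₃ at 3 μM; concentration–response for EC₅₀ and Pmax).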

[3] = molecular target: Neuronal acetylcholine receptor subunit alpha-7 (Rattus norvegicus) (UniProt Q05941); experiment: as §1, with “of acetylcholine response at 3 uM” for “of peak current”, “by automated” for “by manual”, “to potentiation of” for “to peak”, “current response” for “current potentiation”; assay type: cell-based
[4] = Stability in human liver microsomes assessed as hepatic extraction ratio at 1 uM measured for 45 mins by LC-MS/MS analysis; assay type: ADME, Microsome; conditions: read-out: ERH
[5] = molecular target: Neuronal acetylcholine receptor subunit alpha-7 (Rattus norvegicus, UniProt Q05941); experiment: Positive allosteric modulatory activity at rat alpha7 nAChR expressed in GH4C1 cells assessed as potentiation of acetylcholine response at -70 mV holding potential preincubated for 30 secs followed by co-application with acetylcholine by manual patch clamp assay; assay type: cell-based; summary of the method: as §2
[6] = Apparent permeability in human Caco2 cells; assay type: ADME, cell-based; conditions: Caco-2
[7] = test system: Mus musculus; experiment: Reversal of scopolamine-induced memory impairment in mouse assessed as increase in spontaneous alteration at 3 mg/kg, po administered with compond and scopolamine at 60 mins and 30 mins respectively prior to test by T-maze test; assay type: functional; conditions: read-out: INH
Summary of the method: (§3)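 Mouse T-maze continuous alternation task with scopolamine-induced impairment of spontaneous alternation; compound given orally in saline-based vehicle with 25% Cremophor ELP over 0.003–10.0 mg/kg; group means compared by one-way ANOVA then Fisher's PLSD, p < 0.05 significant.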

[8] = Oral bioavailability in Sprague-Dawley rat; assay type: ADME, organism-based; conditions: in vivo
[9] = Half life in Sprague-Dawley rat plasma at 4 mg/kg administered as single IV bolus dose; assay type: ADME, organism-based
Summary of the method: (§4)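 Single IV bolus of 4.0 mg/kg in male Sprague–Dawley rats; dosing solution 1.1 mg/mL in saline-based vehicle with 0.1 M hydroxypropyl-β-cyclodextrin and 10% (v/v) DMSO; plasma pharmacokinetic parameters derived.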

[10] = test system: Mus musculus; experiment: Reversal of scopolamine-induced memory impairment in mouse assessed as increase in spontaneous alteration at 0.03 mg/kg, po administered with compond and scopolamine at 60 mins and 30 mins respectively prior to test by T-maze test; assay type: functional; summary of the method: as §3
[11] = Dose normalized AUC (0 to infinity) in Sprague-Dawley rat at 4 mg/kg administered as single IV bolus dose; assay type: ADME, organism-based; conditions: in vivo; summary of the method: as §4
[12] = test system: Mus musculus; experiment: Reversal of scopolamine-induced memory impairment in mouse assessed as increase in spontaneous alteration at 0.003 mg/kg, po administered with compond and scopolamine at 60 mins and 30 mins respectively prior to test by T-maze test; assay type: functional; summary of the method: as §3
[13] = Volume of distribution at steady state in Sprague-Dawley rat at 4 mg/kg administered as single IV bolus dose; assay type: ADME, organism-based; conditions: in vivo, read-out: Vdss; summary of the method: as §4
[14] = Plasma clearance in Sprague-Dawley rat at 4 mg/kg administered as single IV bolus dose; assay type: ADME, organism-based; summary of the method: as §4
[15] = test system: Mus musculus; experiment: Reversal of scopolamine-induced memory impairment in mouse assessed as increase in spontaneous alteration at 0.3 mg/kg, po administered with compond and scopolamine at 60 mins and 30 mins respectively prior to test by T-maze test; assay type: functional; summary of the method: as §3
[16] = molecular target: Neuronal acetylcholine receptor subunit alpha-7 (Rattus norvegicus) (UniProt Q05941); experiment: Positive allosteric modulatory activity at rat alpha7 nAChR expressed in GH4C1 cells assessed as potentiation of peak current at -70 mV holding potential preincubated for 30 secs followed by co-application with acetylcholine by manual patch clamp assay relative to acetylcholine-induced peak current; assay type: cell-based; summary of the method: as §2
[17] = Stability in mouse liver microsomes assessed as hepatic extraction ratio at 1 uM measured for 45 mins by LC-MS/MS analysis; assay type: ADME, Microsome; conditions: read-out: ERH
[18] = Solubility of the compound at pH 6.5; assay type: physicochemical; conditions: buffer
[19] = test system: Mus musculus; experiment: Reversal of scopolamine-induced memory impairment in mouse assessed as spontaneous alteration at 3 to 30 mg/kg, po administered with compond and scopolamine at 60 mins and 30 mins respectively prior to test by T-maze test; assay type: functional, organism-based
Summary of the method: (§5)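 Mouse T-maze continuous alternation task; reversal of scopolamine-induced loss of spontaneous alternation after ip or oral doses of 3 and 30 mg/kg; significant doses reported.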

[20] = molecular target: Neuronal acetylcholine receptor subunit alpha-7 (Rattus norvegicus) (UniProt Q05941); experiment: Positive allosteric modulatory activity at rat alpha7 nAChR expressed in GH4C1 cells assessed as potentiation of acetylcholine response at 3 uM at -70 mV holding potential preincubated for 30 secs followed by co-application with acetylcholine by manual patch clamp assay; assay type: cell-based; summary of the method: as §2
[21] = test system: Mus musculus; experiment: Reversal of scopolamine-induced memory impairment in mouse assessed as increase in spontaneous alteration at 3 to 30 mg/kg, ip administered with compond and scopolamine at 60 mins snd 30 mins respectively prior to test by T-maze test; assay type: functional, organism-based; summary of the method: as §5
[22] = Lipophilicity, log D of the compound at pH 7.4; assay type: physicochemical; conditions: buffer
[23] = molecular target: Neuronal acetylcholine receptor subunit alpha-7 (Rattus norvegicus) (UniProt Q05941); experiment: as §1, with “of acetylcholine response at 3 uM” for “of peak current”, “to potentiation of” for “to peak”, “current response” for “current potentiation”; assay type: cell-based; summary of the method: as §2
[24] = test system: Mus musculus; experiment: Reversal of scopolamine-induced memory impairment in mouse assessed as percentage of increase in spontaneous alteration at 10 mg/kg, po administered with compond and scopolamine at 60 mins snd 30 mins respectively prior to test by T-maze test; assay type: functional; conditions: read-out: INH; summary of the method: as §3
[25] = test system: Mus musculus; experiment: Reversal of scopolamine-induced memory impairment in mouse assessed as increase in spontaneous alteration at 1 mg/kg, po administered with compond and scopolamine at 60 mins and 30 mins respectively prior to test by T-maze test; assay type: functional; conditions: read-out: INH; summary of the method: as §3

Chain of Neuronal acetylcholine receptor subunit alpha-7 (Rattus norvegicus) (Q05941 whole entry): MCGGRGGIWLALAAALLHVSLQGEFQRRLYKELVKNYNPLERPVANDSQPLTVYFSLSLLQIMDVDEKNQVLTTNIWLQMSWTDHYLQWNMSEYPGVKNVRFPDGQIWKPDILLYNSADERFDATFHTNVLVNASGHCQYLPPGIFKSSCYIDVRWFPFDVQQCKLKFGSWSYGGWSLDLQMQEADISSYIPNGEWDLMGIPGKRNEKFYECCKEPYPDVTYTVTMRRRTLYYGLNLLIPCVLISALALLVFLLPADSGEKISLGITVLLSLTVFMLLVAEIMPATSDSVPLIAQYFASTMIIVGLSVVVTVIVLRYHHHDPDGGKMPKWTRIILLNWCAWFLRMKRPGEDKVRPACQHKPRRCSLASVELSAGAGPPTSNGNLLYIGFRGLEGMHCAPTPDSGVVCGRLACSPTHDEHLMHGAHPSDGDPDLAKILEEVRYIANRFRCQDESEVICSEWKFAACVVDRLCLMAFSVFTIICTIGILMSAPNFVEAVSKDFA
Chain of Neuronal acetylcholine receptor subunit alpha-7 (Q05941 whole entry): as above

Activity [1]: 2440%
Compound: CC1(C)C(CNc2cc(F)ccc2OC(F)(F)F)C1c1ccc(S(N)(=O)=O)cc1 (racemic)

Activity [1]: 8930%
Compound: Cc1cc(F)c(F)cc1NC[C@H]1[C@H](c2ccc(S(N)(=O)=O)cc2)C1(C)C
percent reversal of scopolamine-induced memory impairment at 3 mg/kg [7]: -15%
percent increase in spontaneous alternation at 10 mg/kg [24]: -5%
percent reversal of scopolamine-induced memory impairment (increase in spontaneous alternation) at 1 mg/kg [25]: -13%

Activity [1]: 9230%
Compound: Cc1cc(F)c(Cl)cc1NCC1C(c2ccc(S(N)(=O)=O)cc2)C1(C)C (racemic)

Activity [1]: 410%
Compound: COc1ccc(Cl)cc1NC(=O)c1cccc(-c2ccc(S(N)(=O)=O)cc2)c1
inhibition [19]: inactive

Activity [1]: Active
Compound: CCOc1ccc(Cl)cc1NC(=O)C1C(c2ccc(S(N)(=O)=O)cc2)C1(C1CCCCC1)C1CCCCC1 (centres undefined)

Activity [1]: < 100%
Compound: CC1(C)C(CNC2CCCCC2)C1c1ccc(S(N)(=O)=O)cc1 (racemic)

Second part, the molecule before the results:

Compound: CCOc1ccc(Cl)cc1NC(=O)C1C(c2ccc(S(N)(=O)=O)cc2)C1(CC)CC (centres undefined)
Activity [1]: Active

Compound: Cc1cc(F)ccc1NC[C@H]1[C@H](c2ccc(S(N)(=O)=O)cc2)C1(C)C
Activity [1]: 17600%

Compound: COc1ccc(Cl)cc1NC[C@H]1[C@H](c2ccc(S(N)(=O)=O)cc2)C1(C)C
Ratio [2]: 25
Ratio [3]: 57
hepatic extraction ratio at 0.75 h, 1 µM [4]: 0.59
EC50 [5]: 63 nM
Papp [6]: 14 ×10⁻⁶ cm/s
percent reversal of scopolamine-induced memory impairment at 3 mg/kg [7]: 90%
bioavailability [8]: 77%
half-life [9]: 3.9 h
Activity [1]: 11800%
inhibition in vivo at 0.03 mg/kg [10]: 11%
AUC/dose [11]: 1 µM·h/mg
inhibition in vivo at 0.003 mg/kg [12]: -3%
Vd [13]: 5.1 L/kg
clearance [14]: 43 mL/min/kg
inhibition in vivo at 0.3 mg/kg [15]: 65%
Emax [16]: 1630%
hepatic extraction ratio at 0.75 h, 1 µM [17]: 0.71

Compound: COc1ccc(Cl)cc1NC(=O)C1C(c2ccc(S(N)(=O)=O)cc2)C12CCCC2 (racemic)
solubility [18]: 1.6 to 3.1 µg/mL (≈ 3.68 to 7.13 µM)
inhibition [19]: inactive
Activity [20]: 360%
inhibition [21]: Active
Activity [1]: 710%
logD [22]: 4.2
Ratio [23]: 5.6

Compound: COc1ccc(S(N)(=O)=O)cc1NCC1C(c2ccc(S(N)(=O)=O)cc2)C1(C)C (racemic)
Activity [1]: < 100%

Compound: COc1ccc(Cl)cc1NCC1C(c2ccc(S(=O)(=O)NN)cc2)C1(C)C (racemic)
Activity [1]: 130%

Compound: CC1(C)C(CNc2ccc(N3CCOCC3)cc2)C1c1ccc(S(N)(=O)=O)cc1 (racemic)
Activity [1]: < 100%

Compound: Cc1cc(F)c(F)cc1NC[C@@H]1[C@@H](c2ccc(S(N)(=O)=O)cc2)C1(C)C
percent reversal of scopolamine-induced memory impairment at 3 mg/kg [7]: 31%
Activity [1]: 420%
percent increase in spontaneous alternation at 10 mg/kg [24]: 15%
percent reversal of scopolamine-induced memory impairment (increase in spontaneous alternation) at 1 mg/kg [25]: 8%

Compound: CC1(C)[C@H](CNc2ccc(F)cc2OC(F)F)[C@H]1c1ccc(S(N)(=O)=O)cc1
percent reversal of scopolamine-induced memory impairment at 3 mg/kg [7]: 8%
Activity [1]: 170%
percent increase in spontaneous alternation at 10 mg/kg [24]: 41%
percent reversal of scopolamine-induced memory impairment (increase in spontaneous alternation) at 1 mg/kg [25]: 28%

Compound: CC1(C)C(CNc2ccc(F)cc2OC(F)F)C1c1ccc(S(N)(=O)=O)cc1 (racemic)
Activity [1]: 3360%

Compound: CC1(C)C(CNc2cccc(N3CCOCC3)c2)C1c1ccc(S(N)(=O)=O)cc1 (racemic)
Activity [1]: 460%
